# From ChEMBL document CHEMBL4689842, “EUbOPEN Chemogenomics Library wave 1” (2021)
# Legend:
# Fibroblast [1] = assay: Incucyte cell viability with human fibroblast; assay type: toxicity, cell-based; conditions: 10 µM, compound concentration 10 uM; further: filed as whole numbers so only -1 and 0 and 1 occur
# Fibroblast [2] = assay: Multiplex assay against human fibroblast; assay type: toxicity, cell-based
# How it was run: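 Live cells carried four stains from seeding: Hoechst33342, BioTracker Green Microtubule Cytoskeleton Dye, MitoTracker Red and Annexin V Alexa Fluor 680. They were imaged on a CQ1 microscope at 37°C and 5% CO2 after compound addition. Using CellPathfinder machine-learning gating, cells were split into Hoechst high-intensity objects or normal cells, normal cells into healthy, pyknosed or fragmented nuclei, and pyknosed cells into mitotic or apoptotic; tubulin, mitochondrial-mass and membrane-permeability phenotypes are per cents of healthy-nucleus cells.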
# [3] = 12 h, 1 µM, compound concentration 1 uM, replicate 1
# [4] = 12 h, 1 µM, compound concentration 1 uM, replicate 2
# [5] = 12 h, 10 µM, compound concentration 10 uM, replicate 1
# [6] = 12 h, 10 µM, compound concentration 10 uM, replicate 2
# [7] = 24 h, 1 µM, compound concentration 1 uM, replicate 1
# [8] = 24 h, 1 µM, compound concentration 1 uM, replicate 2
# [9] = 24 h, 10 µM, compound concentration 10 uM, replicate 1
smiles,measurement,setting,value
CCCCCNC(=N)N/N=C/c1c[nH]c2ccc(OC)cc12.O=C(O)/C=C\C(=O)O [TEGASEROD MALEATE],Growth Rate,"Fibroblast [1]; 6 h, replicate number 1, timepoint 6 hours",0
same,Growth Rate,"Fibroblast [1]; 12 h, replicate number 1, timepoint 12 hours",0
same,Growth Rate,"Fibroblast [1]; 18 h, replicate number 1, timepoint 18 hours",0
same,Growth Rate,"Fibroblast [1]; 24 h, replicate number 1, timepoint 24 hours",0
same,Population Apoptotic (%),Fibroblast [2]; [3],65%
same,Population Fragmented Nuclei (%),Fibroblast [2]; [3],25%
same,Population Healthy Nuclei (%),Fibroblast [2]; [3],47%
same,Population Hoechst High Intensity Objects (%),Fibroblast [2]; [3],8%
same,Population Membrane Permeable-Phenotype (%),Fibroblast [2]; [3],10%
same,Population Mitochondria Different-Phenotype (%),Fibroblast [2]; [3],0%
same,Population Mitotic Cells (%),Fibroblast [2]; [3],34%
same,Population Normal (%),Fibroblast [2]; [3],91%
same,Population Pyknosed Nuclei (%),Fibroblast [2]; [3],27%
same,Population Tubulin-Different-Phenotype (%),Fibroblast [2]; [3],22%
same,Total Cell Count,Fibroblast [2]; [3],114
same,Population Apoptotic (%),Fibroblast [2]; [4],20%
same,Population Fragmented Nuclei (%),Fibroblast [2]; [4],12%
same,Population Healthy Nuclei (%),Fibroblast [2]; [4],79%
same,Population Hoechst High Intensity Objects (%),Fibroblast [2]; [4],3%
same,Population Membrane Permeable-Phenotype (%),Fibroblast [2]; [4],4%
same,Population Mitochondria Different-Phenotype (%),Fibroblast [2]; [4],22%
same,Population Mitotic Cells (%),Fibroblast [2]; [4],80%
same,Population Normal (%),Fibroblast [2]; [4],96%
same,Population Pyknosed Nuclei (%),Fibroblast [2]; [4],8%
same,Population Tubulin-Different-Phenotype (%),Fibroblast [2]; [4],14%
same,Total Cell Count,Fibroblast [2]; [4],74
same,Population Apoptotic (%),Fibroblast [2]; [5],50%
same,Population Fragmented Nuclei (%),Fibroblast [2]; [5],34%
same,Population Healthy Nuclei (%),Fibroblast [2]; [5],12%
same,Population Hoechst High Intensity Objects (%),Fibroblast [2]; [5],20%
same,Population Membrane Permeable-Phenotype (%),Fibroblast [2]; [5],6%
same,Population Mitochondria Different-Phenotype (%),Fibroblast [2]; [5],50%
same,Population Mitotic Cells (%),Fibroblast [2]; [5],49%
same,Population Normal (%),Fibroblast [2]; [5],80%
same,Population Pyknosed Nuclei (%),Fibroblast [2]; [5],52%
same,Population Tubulin-Different-Phenotype (%),Fibroblast [2]; [5],62%
same,Total Cell Count,Fibroblast [2]; [5],155
same,Population Apoptotic (%),Fibroblast [2]; [6],100%
same,Population Fragmented Nuclei (%),Fibroblast [2]; [6],22%
same,Population Healthy Nuclei (%),Fibroblast [2]; [6],3%
same,Population Hoechst High Intensity Objects (%),Fibroblast [2]; [6],35%
same,Population Membrane Permeable-Phenotype (%),Fibroblast [2]; [6],100%
same,Population Mitochondria Different-Phenotype (%),Fibroblast [2]; [6],100%
same,Population Mitotic Cells (%),Fibroblast [2]; [6],0%
same,Population Normal (%),Fibroblast [2]; [6],64%
same,Population Pyknosed Nuclei (%),Fibroblast [2]; [6],73%
same,Population Tubulin-Different-Phenotype (%),Fibroblast [2]; [6],100%
same,Total Cell Count,Fibroblast [2]; [6],64
same,Population Apoptotic (%),Fibroblast [2]; [7],52%
same,Population Fragmented Nuclei (%),Fibroblast [2]; [7],24%
same,Population Healthy Nuclei (%),Fibroblast [2]; [7],56%
same,Population Hoechst High Intensity Objects (%),Fibroblast [2]; [7],10%
same,Population Membrane Permeable-Phenotype (%),Fibroblast [2]; [7],15%
same,Population Mitochondria Different-Phenotype (%),Fibroblast [2]; [7],1%
same,Population Mitotic Cells (%),Fibroblast [2]; [7],47%
same,Population Normal (%),Fibroblast [2]; [7],90%
same,Population Pyknosed Nuclei (%),Fibroblast [2]; [7],18%
same,Population Tubulin-Different-Phenotype (%),Fibroblast [2]; [7],35%
same,Total Cell Count,Fibroblast [2]; [7],100
same,Population Apoptotic (%),Fibroblast [2]; [8],87%
same,Population Fragmented Nuclei (%),Fibroblast [2]; [8],10%
same,Population Healthy Nuclei (%),Fibroblast [2]; [8],77%
same,Population Hoechst High Intensity Objects (%),Fibroblast [2]; [8],5%
same,Population Membrane Permeable-Phenotype (%),Fibroblast [2]; [8],5%
same,Population Mitochondria Different-Phenotype (%),Fibroblast [2]; [8],21%
same,Population Mitotic Cells (%),Fibroblast [2]; [8],12%
same,Population Normal (%),Fibroblast [2]; [8],94%
same,Population Pyknosed Nuclei (%),Fibroblast [2]; [8],12%
same,Population Tubulin-Different-Phenotype (%),Fibroblast [2]; [8],7%
same,Total Cell Count,Fibroblast [2]; [8],89
same,Population Apoptotic (%),Fibroblast [2]; [9],74%
same,Population Fragmented Nuclei (%),Fibroblast [2]; [9],39%
